Measurements taken from ChEMBL document CHEMBL1125170, “A novel series of selective leukotriene antagonists: exploration and optimization of the acidic region in 1,6-disubstituted indoles and indazoles” (1990).
Where “and” joins values, the source holds several entries; their conditions need not be identical. Equal values may be shown once. Values belong to the molecule of their own block, whether it stands above or below them.

Key:
Cavia porcellus [1] = species on record: Cavia porcellus; assay: Dissociation constant KB = [antagonist]/(dose ratio -1). KB determined in guinea pig tracheal spirals with LTE4 as agonist.; assay type: functional, Trachea
Outline: (§1)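 Isolated guinea pig tracheal strips in Krebs' buffer with indomethacin (5 μM), 37 °C, 95% O2/5% CO2, resting tension 2 g. Carbachol (30 μM) sets the maximum. Antagonist incubated 30 min, then cumulative LTE4 concentration–response curves in log increments, one curve per tissue. EC50 by linear regression, paired vehicle controls. KB = [antagonist]/(DR − 1) (Furchgott).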

Cavia porcellus [2] = species on record: Cavia porcellus; assay: In vitro antagonism of 8 nM of peptidoleukotriene (LTE4) induced contraction of guinea pig tracheal spirals at 1 X E-7M concentration; assay type: functional, Trachea
Outline: (§2)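 Guinea pig tracheal spirals held at 37 °C in modified Krebs' (mM: NaCl 119, KCl 4.6, CaCl2 1.8, MgCl2 0.5, NaHCO3 24.9, NaH2PO4 1.0, glucose 11.1) plus indomethacin 5 μM, resting tension 2 g, isometric recording. After reproducible 8 nM LTE4 responses, compound added for 10 min, then rechallenged. % inhibition is adjusted for the paired vehicle tissue. At least four spirals, paired t test.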

Cavia porcellus [3] = species on record: Cavia porcellus; assay: In vitro antagonism of 8 nM of peptidoleukotriene (LTE4) induced contraction of guinea pig tracheal spirals at 0.033 X E-7M concentration; assay type: functional, Trachea; outline: as §2
Cavia porcellus [4] = species on record: Cavia porcellus; assay: In vitro antagonism of 8 nM of peptidoleukotriene (LTE4) induced contraction of guinea pig tracheal spirals at 0.01 X E-7M concentration; assay type: functional, Trachea; outline: as §2
Cavia porcellus [5] = species on record: Cavia porcellus; assay: In vitro antagonism of 8 nM of peptidoleukotriene (LTE4) induced contraction of guinea pig tracheal spirals at 100 X E-7M concentration; assay type: functional, Trachea; outline: as §2
Cavia porcellus [6] = species on record: Cavia porcellus; assay: In vitro antagonism of 8 nM of peptidoleukotriene (LTE4) induced contraction of guinea pig tracheal spirals at 10 X E-7M concentration; assay type: functional, Trachea; outline: as §2
Cavia porcellus [7] = species on record: Cavia porcellus; assay: In vitro antagonism of 8 nM of peptidoleukotriene (LTE4) induced contraction of guinea pig tracheal spirals at 0.1 X E-7M concentration; assay type: functional, Trachea; outline: as §2
[8] = target: T1, Cysteinyl leukotriene receptor 1 (Cavia porcellus) (UniProt Q2NNR5); assay: Dissociation constant KB = [antagonist]/(dose ratio -1).KB determined in guinea pig tracheal spirals with LTE4 as agonist; assay type: functional, tissue-based; conditions: Trachea; outline: as §1
T1 sequence (whole entry): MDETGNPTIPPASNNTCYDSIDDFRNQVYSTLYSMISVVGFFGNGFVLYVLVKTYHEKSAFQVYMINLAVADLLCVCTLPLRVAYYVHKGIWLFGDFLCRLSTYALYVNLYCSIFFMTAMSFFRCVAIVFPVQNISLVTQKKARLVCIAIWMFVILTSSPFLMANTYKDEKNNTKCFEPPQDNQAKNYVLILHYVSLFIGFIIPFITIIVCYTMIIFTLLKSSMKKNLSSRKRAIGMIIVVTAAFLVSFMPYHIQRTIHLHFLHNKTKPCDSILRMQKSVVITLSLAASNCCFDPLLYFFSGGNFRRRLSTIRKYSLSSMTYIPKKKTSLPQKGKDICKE

Cavia porcellus [9] = species on record: Cavia porcellus; assay: In vitro antagonism of 8 nM of peptidoleukotriene (LTE4) induced contraction of guinea pig tracheal spirals at 33 X E-7M concentration; assay type: functional, Trachea; outline: as §2

SMILES: CCCCC(CC)C(=O)Nc1ccc2ccn(Cc3c(OC)cc(C(=O)NS(=O)(=O)c4ccccc4)cc3OC)c2c1 (stereo unspecified)
pKB (Cavia porcellus [1]): 8
Antagonism (Cavia porcellus [2]): 72%

SMILES: COC(=O)C(C(=O)c1ccc(Cn2ccc3ccc(NC(=O)CC4CCCC4)cc32)c(OC)c1)S(=O)(=O)c1ccccc1 (stereo unspecified)
pKB (Cavia porcellus [1]): 10.1
Antagonism (Cavia porcellus [3]): 94%
Antagonism (Cavia porcellus [4]): 63%

SMILES: CCCCC(CC)C(=O)Nc1ccc2ccn(Cc3ccc(C(=O)Nc4nn[nH]n4)cc3OC)c2c1 (stereo unspecified)
Antagonism (Cavia porcellus [5]): 62%
Antagonism (Cavia porcellus [6]): 20%

SMILES: CCCCC(CC)C(=O)Nc1ccc2ccn(Cc3ccc(C(=O)O)cc3F)c2c1 (stereo unspecified)
Antagonism (Cavia porcellus [5]): 86%

SMILES: COc1cc(C(=O)NS(=O)(=O)c2ccccc2OC)ccc1Cn1ccc2ccc(NC(=O)CC3CCCC3)cc21
pKB (Cavia porcellus [1]): 9.7

SMILES: CCCCC(CC)C(=O)Nc1ccc2ccn(Cc3ccc(C(=O)O)cc3OCCCc3nnn[nH]3)c2c1 (stereo unspecified)
Antagonism (Cavia porcellus [6]): 32%

SMILES: CCCCC(CC)C(=O)Nc1ccc2ccn(Cc3ccc(C(=O)NS(=O)(=O)c4ccccc4)cc3OC)c2c1 (stereo unspecified)
Antagonism (Cavia porcellus [7]): 27%
pKB (Cavia porcellus [1]): 8.6
Antagonism (Cavia porcellus [2]): 100%

SMILES: CCCCC(CC)C(=O)Nc1ccc2ccn(Cc3ccc(C(=O)O)c(OC)c3)c2c1 (stereo unspecified)
Antagonism (Cavia porcellus [6]): 15%

SMILES: CCCCC(CC)C(=O)Nc1ccc2ccn(Cc3ccc(C(=O)NS(=O)(=O)C(C)C)cc3OC)c2c1 (stereo unspecified)
Antagonism (Cavia porcellus [6]): 47%

pKB [8]: 6.6
SMILES: CCCCC(CC)C(=O)Nc1ccc2ccn(Cc3ccc(C(=O)O)cc3OC)c2c1 (stereo unspecified)
Antagonism (Cavia porcellus [9]): 100%
Antagonism (Cavia porcellus [6]): 59%

SMILES: CCCCC(CC)C(=O)Nc1ccc2ccn(Cc3ccc(C(=O)O)cc3OCCCC#N)c2c1 (stereo unspecified)
Antagonism (Cavia porcellus [5]): 84%
Antagonism (Cavia porcellus [9]): 33%

SMILES: COc1cc(C(=O)NS(=O)(=O)c2ccc3ccccc3c2)ccc1Cn1ccc2ccc(NC(=O)CC3CCCC3)cc21
pKB (Cavia porcellus [1]): 8.3

SMILES: CCCCC(CC)C(=O)Nc1ccc2ccn(Cc3ccc(C(=O)NS(=O)(=O)c4ccc(F)cc4)cc3OC)c2c1 (stereo unspecified)
pKB (Cavia porcellus [1]): 7.7

SMILES: COc1cc(C(=O)NS(=O)(=O)c2c(C)cccc2Cl)ccc1Cn1ccc2ccc(NC(=O)CC3CCCC3)cc21
pKB (Cavia porcellus [1]): 8.8

SMILES: CCC(C(=O)Nc1ccc2ccn(Cc3ccc(C(=O)NS(=O)(=O)c4ccccc4)cc3OC)c2c1)c1ccccc1 (stereo unspecified)
Antagonism (Cavia porcellus [7]): 33%

SMILES: COc1cc(C(=O)O)ccc1Cn1ccc2ccc(NC(=O)CC3CCCC3)cc21
Antagonism (Cavia porcellus [2]): 34%

SMILES: COc1cc(C(=O)NS(=O)(=O)c2cccs2)ccc1Cn1ccc2ccc(NC(=O)CC3CCCC3)cc21
pKB (Cavia porcellus [1]): 9.6

SMILES: COc1cc(C(=O)NS(=O)(=O)c2ccccc2C)ccc1Cn1ncc2ccc(NC(=O)OC3CCCC3)cc21
pKB (Cavia porcellus [1]): 10.2

SMILES: COc1cc(C(=O)N(C)S(=O)(=O)c2ccccc2)ccc1Cn1ccc2ccc(NC(=O)CC3CCCC3)cc21
Antagonism (Cavia porcellus [2]): 42%

SMILES: COc1cc(-c2nn[nH]n2)ccc1Cn1ccc2ccc(NC(=O)OC3CCCC3)cc21
pKB (Cavia porcellus [1]): 7.6
Antagonism (Cavia porcellus [6]): 62%

SMILES: CCCCC(CC)C(=O)Nc1ccc2ccn(Cc3ccc(C(=O)NO)cc3OC)c2c1 (stereo unspecified)
Antagonism (Cavia porcellus [5]): 38%

SMILES: CCCCC(CC)C(=O)Nc1ccc2ccn(Cc3ccc(C(=O)NS(=O)(=O)c4ccccc4)c(OC)c3)c2c1 (stereo unspecified)
Antagonism (Cavia porcellus [2]): 52%

SMILES: CCCCC(CC)C(=O)Nc1ccc2ccn(Cc3ccc(C(=O)NS(=O)(=O)c4ccc([N+](=O)[O-])cc4)cc3OC)c2c1 (stereo unspecified)
pKB (Cavia porcellus [1]): 7.7

SMILES: CCCCC(CC)C(=O)Nc1ccc2cnn(Cc3ccc(-c4nn[nH]n4)cc3OC)c2c1 (stereo unspecified)
pKB (Cavia porcellus [1]): 7.1
Antagonism (Cavia porcellus [6]): 100%

SMILES: CCCCC(CC)C(=O)Nc1ccc2ccn(Cc3ccc(C(=O)O)cc3)c2c1 (stereo unspecified)
Antagonism (Cavia porcellus [5]): 44%

SMILES: CCCCC(CC)C(=O)Nc1ccc2ccn(Cc3ccc(C(=O)NS(=O)(=O)c4ccccc4)cc3)c2c1 (stereo unspecified)
pKB (Cavia porcellus [1]): 6.8
Antagonism (Cavia porcellus [2]): 42%

SMILES: CCCCC(CC)C(=O)Nc1ccc2ccn(Cc3ccc(C(=O)O)cc3Cl)c2c1 (stereo unspecified)
Antagonism (Cavia porcellus [5]): 44%

SMILES: CCCCC(CC)C(=O)Nc1ccc2ccn(Cc3ccc(C(=O)NS(=O)(=O)c4ccc(Cl)cc4)cc3OC)c2c1 (stereo unspecified)
pKB (Cavia porcellus [1]): 7.8

SMILES: CCCCCC(=O)Nc1ccc2ccn(Cc3ccc(-c4nn[nH]n4)cc3OC)c2c1
Antagonism (Cavia porcellus [9]): 86%
Antagonism (Cavia porcellus [6]): 32%

SMILES: CCCCC(CC)C(=O)Nc1ccc2ccn(Cc3ccc(C(=O)N[S+]([O-])c4ccccc4)cc3OC)c2c1 (stereo unspecified)
Antagonism (Cavia porcellus [9]): 34%

SMILES: CCCCOc1cc(C(=O)O)ccc1Cn1ccc2ccc(NC(=O)C(CC)CCCC)cc21 (stereo unspecified)
Antagonism (Cavia porcellus [5]): 83%
Antagonism (Cavia porcellus [9]): 44%

SMILES: CCCCC(CC)C(=O)Nc1ccc2ccn(Cc3ccc(C(=O)NS(C)(=O)=O)cc3OC)c2c1 (stereo unspecified)
Antagonism (Cavia porcellus [6]): 100% and 60%
